Values after ≈ are worked out from the molar mass of the structure shown.

Assay [1] relates to HUVECs tube formation. The experiment in a line: Endothelial cell tube formation assay. The class given is cell-based, human. Summed up: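 HUVECs grown in ECM-2 were trypsinized and resuspended in basal medium with 0.1% BSA. 5 × 10^4 cells were seeded onto tube-formation matrix plates with test compound or suramin as positive control, for 4–6 h at 37°C, 5% CO2. After HBSS washes, tube junctions were counted at ×4 and expressed as percentage inhibition.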

Assay [2] relates to microvessel outgrowth from rat aortic rings. Description: Ex vivo rat aortic ring assay. Conditions: 12.5 μg/mL, day 5, not significantly different from suramin. Summed up:
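Thoracic aortas from 10–12-week male Sprague Dawley rats were rinsed in HBSS with 2.5 µg/mL amphotericin B, cleaned and cut into 1 mm rings. Rings were embedded in fibrinogen (3 mg/mL)/thrombin gel in serum-free M199 with aprotinin, then fed M199 with 20% HIFCS and additives at 37°C, 5% CO2. Test compound ran 1.56–12.5 µg/mL, suramin positive, 1% DMSO negative. Day-5 sprouting area was measured (×4) in three experiments, six replicates each, as mean ± SD.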

Assay [3] has as its system HepG2 cells. Description: MTT cell proliferation inhibition, HepG2. It counts as cell-based. Conditions: Homo sapiens, HepG2, 72 h, read-out: IC50±SD. Summed up: (§1)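 HepG2 (passage 4–7), HUVEC and WRL68 cells (1 × 10^4) were exposed to test compound for 72 h, with 1% DMSO as negative control. Then 20 µL MTT (5 mg/mL in PBS) was added for 5 h at 37°C, 5% CO2. Absorbance was read at 570 nm against 630 nm reference, and viability expressed as percent of untreated cells. Triplicates were run and the experiment repeated three times.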

Assay [4] concerns WRL68 cells. Description: MTT cell proliferation inhibition, WRL68. The class given is cell-based. Particulars: Homo sapiens, WRL68, 72 h, read-out: IC50±SD. Summed up:
as §1

Assay [5] concerns human umbilical vein endothelial cells (HUVEC). The experiment in a line: MTT cell proliferation inhibition, HUVEC. It counts as cell-based. Conditions: 72 h. Summed up:
as §1

For assay [6], the system named is chick chorioallantoic membrane neovascularization. Description: Chorioallantoic membrane. It counts as in vivo, chicken. Particulars: 24 h, 6.25 and 12.5 μg/mL (Figure 3 legend). Summed up: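 On fertilized eggs incubated from day 5 at 37°C in constant humidity, 5 mL albumin was aspirated and the eggs laid horizontally to detach the CAM. Test compound in 1.2% agarose disks went onto the CAM through a shell window, with agarose-only disks as negative control. The window was taped and eggs incubated 24 h. Vessels were counted from dissecting-microscope photographs as mean count per CAM.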

Assay [7] deals with HepG2 cells migration. The experiment in a line: Cell migration. The class given is cell-based, human. Conditions: HepG2, 6.25, 12.5, 25 μg/mL, up to 96 h; untreated closed after 96 h. Summed up: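 Confluent HepG2 monolayers were scratched and exposed to 6.25, 12.5 or 25 µg/mL test compound, with images taken at 0, 12, 24, 30, 48, 54, 72, 78 and 96 h. Gap distances were measured by inverted microscopy (×20), using ten fields per treatment and at least 10 readings per field. Cell-free area gave percentage wound closure.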

Assay [8] deals with angiogenesis-related proteins of HepG2 cells. Description: Human cytokine. Particulars: HepG2, 6.25 μg/mL, cytokine array. It counts as cell-based. Summed up: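 HepG2 cells were exposed to 6.25 µg/mL test compound. Samples with a biotinylated detection-antibody cocktail were bound to a membrane antibody array of angiogenesis proteins carrying duplicate spots. Detection used streptavidin-HRP chemiluminescence on X-ray film with densitometry. Values are fold change versus untreated cultures.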

Assay [9] deals with VEGF, MMP-9 and NF-κB expression in HepG2 cells. The experiment in a line: Western blot analysis of VEGF, MMP-9 and NF-κB. The class given is cell-based, human. Conditions: 6.25 μg/mL, P < 0.05.
Setting [10] is: Homo sapiens, HUVEC, read-out: inhibition of endothelial tube formation.

Regarding `Cc1ccc(C(=O)Nc2ccc(S(=O)(=O)O)c3cc(S(=O)(=O)O)cc(S(=O)(=O)O)c23)cc1NC(=O)c1cccc(NC(=O)Nc2cccc(C(=O)Nc3cc(C(=O)Nc4ccc(S(=O)(=O)O)c5cc(S(=O)(=O)O)cc(S(=O)(=O)O)c45)ccc3C)c2)c1` [Suramin, reference compound], the inhibition at 100 µg/mL in assay [1] (setting [10]) stood at 96%.

In the case of `C/C1=C\CC(C)(C)/C=C/C(=O)/C(C)=C/CC1` [ZER, zerumbone], in assay [2], the inhibition of neovascularization result is recorded as “almost complete inhibition”. Besides, the IC50 in [3] amounted to 6.2 ± 0.7 µg/mL (≈ 28.4 µM). The IC50 in assay [4] amounted to 150 ± 0.4 µg/mL (≈ 687 µM). For the same compound, the IC50 in assay [5] (Homo sapiens, read-out: IC50±SD, HUVEC, MTT, 72 h) is > 50 µg/mL. For the same compound, the “IC50±SD” value in assay [5] (MTT) worked out at 62.0 ± 1.3 µg/mL (≈ 284 µM). In addition, in assay [1] (HUVECs, 3.125 μg/mL), the “effect on endothelial tube network” value is “reduced the intensity of network structures and caused the formation of incomplete and broken tubules”. Besides, in assay [1] (setting [10]), the inhibition at 12.5 µg/mL was 89%. Moreover, in [6], the “effect on CAM vasculature” value is on record as “vascular regression”. For the same compound, the scratch wound closure result in assay [7] is listed as “not scratch closure”. Further, in assay [8], the MMP expression result is on record as “inhibited expression”, the VEGF expression result is reported as “inhibited expression”, the angiogenin expression result is given as “inhibited expression” and the angiopoietin expression entry is “inhibited expression”. Besides, in [8], the endostatin expression entry is given as “increasing expression” and the thrombospondin expression entry was “increasing expression”. In assay [9], the “Matrix metalloproteinase-9 (MMP-9) expression” value is on record as “downregulation”, the NF-κB expression result was “downregulation” and the VEGF expression entry is on record as “downregulation”.
